The results in this text go back to ChEMBL document CHEMBL1129736, “Bisphenolic compounds that enhance cell cation transport are found in commercial phenol red” (1996).

A short description of assay [1]: K+ / Na+ ratio in HF(Human foreskin fibroblasts) cells. The assay is classed as functional.
The test system of assay [2] is HFF. The experiment in a line: Effect of compound on K+ ion content of HFF (Human foreskin fibroblasts) Cells at 3 ug/mL. It is filed as functional.
For assay [3], the system named is HFF. The experiment in a line: Effect of compound on Na+ ion content of HFF (Human foreskin fibroblasts) Cells at 3 ug/mL. The assay is classed as functional.
In assay [4] the test system is HFF. The experiment in a line: Effect of compound on K+ ion content of HFF (Human foreskin fibroblasts) Cells at 125 ng/mL. It is filed as functional.
Assay [5] has as its system HFF. The experiment in a line: Effect of compound on Na+ ion content of HFF (Human foreskin fibroblasts) Cells at 125 ng/mL. It is filed as functional.
Assay [6] is described as follows: K+ / Na+ ratio in HF(Human foreskin fibroblasts) cells at 100 ng/mL. The assay is classed as functional. The procedure, abridged: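 HF cells were in 6 cm dishes at 5 × 10⁵ to 2 × 10⁶ cells/dish. Growth medium was replaced with serum-free test solution by four rapid rinses. Incubation was 45 min at 37 °C in CO2/air. Dishes were rinsed six times with iced 0.1 M MgCl2 and intracellular K⁺ and Na⁺ were assayed. The K⁺/Na⁺ ratio is the mean of duplicate dishes.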

Assay [7] deals with HFF. The experiment in a line: Effect of compound on K+ ion content of HFF (Human foreskin fibroblasts) Cells at 10 ng/mL. The assay is classed as functional. Summed up: (§1)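 Human foreskin fibroblasts were grown in 6 cm dishes in DMEM with 10% FBS and antibiotics at 37 °C in CO2/air, pH 7.2-7.4, at 5 × 10⁵ to 2 × 10⁶ cells/dish. Medium was swapped for serum-free test solution by four rinses. Incubation was 45 min, or 30 min in expt III, at 37 °C. Dishes were washed six times with iced MgCl2 or MgSO4. Read-out was K⁺ or Na⁺ per dish (10⁸ × mol), mean of duplicate dishes.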

Assay [8] has as its system HFF. The assay can be described thus: Effect of compound on K+ ion content of HFF (Human foreskin fibroblasts) Cells at 30 ng/mL. It is filed as functional. Summed up:
as §1

Assay [9] has as its system HFF. The assay can be described thus: Effect of compound on Na+ ion content of HFF (Human foreskin fibroblasts) Cells at 0.03 ug/mL. It is filed as functional. The procedure, abridged: as §1
In assay [10] the test system is HFF. The assay can be described thus: Effect of compound on Na+ ion content of HFF (Human foreskin fibroblasts) Cells at 30 ng/mL. The assay is classed as functional. Summed up: as §1
Assay [11] relates to HFF. The assay can be described thus: Effect of compound on Na+ ion content of HFF (Human foreskin fibroblasts) Cells at 10 ng/mL. The assay is classed as functional. The procedure, abridged:
as §1

Assay [12] concerns HFF. The assay can be described thus: Effect of compound on K+ ion content of HFF (Human foreskin fibroblasts) Cells at 100 ng/mL. The assay is classed as functional. The procedure, abridged:
as §1

Assay [13] deals with HFF. The experiment in a line: Effect of compound on K+ ion content of HFF (Human foreskin fibroblasts) Cells at 4.8 ug/mL. The assay is classed as functional.
In assay [14] the test system is HFF. The experiment in a line: Effect of compound on Na+ ion content of HFF Cells at 4.8 ug/mL. The assay is classed as functional, Homo sapiens.
The subject of assay [15] is HFF. The assay can be described thus: Effect of compound on Na+ ion content of HFF (Human foreskin fibroblasts) Cells at 31 ng/mL. The assay is classed as functional. Summed up: as §1
Assay [16] has as its system HFF. The assay can be described thus: Effect of compound on Na+ ion content of HFF (Human foreskin fibroblasts) Cells at 15.6 ng/mL. The assay is classed as functional. Summed up: as §1
For assay [17], the system named is HFF. The assay can be described thus: Effect of compound on K+ ion content of HFF (Human foreskin fibroblasts) Cells at 15.6 ng/mL. It is filed as functional. The procedure, abridged:
as §1

In assay [18] the test system is HFF. The experiment in a line: Effect of compound on K+ ion content of HFF (Human foreskin fibroblasts) Cells at 62.5 ng/mL. It is filed as functional. Summed up: as §1
Assay [19] relates to HFF. The assay can be described thus: Effect of compound on Na+ ion content of HFF (Human foreskin fibroblasts) Cells at 62.5 ng/mL. It is filed as functional. The procedure, abridged: as §1
For assay [20], the system named is HFF. The assay can be described thus: Effect of compound on K+ ion content of HFF (Human foreskin fibroblasts) Cells at 31 ng/mL. It is filed as functional. Summed up:
as §1

In assay [21] the test system is HFF. The experiment in a line: Effect of compound on K+ ion content of HFF (Human foreskin fibroblasts) Cells at 0.03 ug/mL. The assay is classed as functional. The procedure, abridged:
as §1

Assay [22] concerns HFF. The assay can be described thus: Effect of compound on K+ ion content of HFF (Human foreskin fibroblasts) Cells at 0.3 ug/mL. It is filed as functional. Summed up: as §1
For assay [23], the system named is HFF. The experiment in a line: Effect of compound on Na+ ion content of HFF (Human foreskin fibroblasts) Cells at 0.1 ug/mL. The assay is classed as functional. The procedure, abridged: as §1
Assay [24] has as its system HFF. The experiment in a line: Effect of compound on Na+ ion content of HFF (Human foreskin fibroblasts) Cells at 0.3 ug/mL. It is filed as functional. The procedure, abridged:
as §1

Assay [25] concerns HFF. The experiment in a line: Effect of compound on K+ ion content of HFF (Human foreskin fibroblasts) Cells at 0.1 ug/mL. It is filed as functional. Summed up: as §1
Assay [26] deals with HFF. The experiment in a line: Effect of compound on K+ ion content of HFF (Human foreskin fibroblasts) Cells at 4.8 ug/mL (Expt III). The assay is classed as functional. Summed up:
as §1

Assay [27] has as its system HFF. The assay can be described thus: Effect of compound on Na+ ion content of HFF (Human foreskin fibroblasts) Cells at 4.8 ug/mL (Expt III). It is filed as functional. Summed up:
as §1

Assay [28] relates to HFF. The assay can be described thus: Effect of compound on K+ ion content of HFF (Human foreskin fibroblasts) Cells at 2.4 ug/mL. It is filed as functional. The procedure, abridged: as §1
In assay [29] the test system is HFF. The assay can be described thus: Effect of compound on K+ ion content of HFF (Human foreskin fibroblasts) Cells at 4.8 ug/mL (Expt II). The assay is classed as functional. Summed up:
as §1

Assay [30] has as its system HFF. The experiment in a line: Effect of compound on Na+ ion content of HFF (Human foreskin fibroblasts) Cells at 4.8 ug/mL (Expt II). It is filed as functional. The procedure, abridged:
as §1

The subject of assay [31] is HFF. The experiment in a line: Effect of compound on Na+ ion content of HFF (Human foreskin fibroblasts) Cells at 2.4 ug/mL. The assay is classed as functional. Summed up:
as §1

Assay [32] deals with HFF. The experiment in a line: Effect of compound on Na+ ion content of HFF (Human foreskin fibroblasts) Cells at 4.8 ug/mL. It is filed as functional. The procedure, abridged:
as §1

Take `COc1ccc(CCN(C)CCCC(C#N)(c2ccc(OC)c(OC)c2)C(C)C)cc1OC.Oc1ccc(C2(c3ccc(O)cc3)c3ccccc3-c3ccc(O)cc32)cc1` (centres undefined): in [1], the K+/Na+ ratio came out at 0.71. The K+ Ion content in the assay with HFF [2] came to 150 nmol/dish. For the same molecule, the “Na+ ion content” value in the assay on HFF [3] came to 2100000000.

As to `COc1ccc(CCN(C)CCCC(C#N)(c2ccc(OC)c(OC)c2)C(C)C)cc1OC.Oc1ccc(C2(c3ccc(O)cc3)c3ccccc3-c3cc(O)ccc32)cc1` (centres undefined), the “K+ Ion content” value in the assay on HFF [4] is on record as 2000000000. In addition, the “Na+ ion content” value with HFF [5] is reported as 1600000000. Also, the K+/Na+ ratio in assay [1] came out at 1.3.

On to `Oc1ccc(C2(c3ccc(O)cc3)c3ccccc3-c3c(O)cccc32)cc1`, for which the K+/Na+ ratio in [6] turned out to be 0.29. In addition, the K+ Ion content with HFF [7] came to 300 nmol/dish; in the assay with HFF [8] it was 240 nmol/dish; with HFF [12], 67 nmol/dish. In addition, the Na+ ion content was determined as 1.1e+09 with HFF [9], 110 nmol/dish in the assay on HFF [10] and 710000000 in the assay with HFF [11].

Molecule `COc1ccc(CCN(C)CCCC(C#N)(c2ccc(OC)c(OC)c2)C(C)C)cc1OC.Oc1ccc(C2(c3ccc(O)cc3)c3ccccc3Oc3ccccc32)cc1` (centres undefined) returned a K+ Ion content in the assay on HFF [13] of 370 nmol/dish. For the same molecule, the K+/Na+ ratio in assay [1] is 3.4. In the assay with HFF [14], the “Na+ ion content” value stood at 1100000000.

In the case of `Oc1ccc(C2(c3ccc(O)cc3)c3ccccc3-c3cc(O)ccc32)cc1`, the “Na+ ion content” value with HFF [15] amounted to 1200000000; in the assay with HFF [16], 800000000; in the assay on HFF [5], 3800000000; with HFF [19] it was 290 nmol/dish. For the same molecule, the K+ Ion content with HFF [17] came to 3e+09; in the assay with HFF [18], 100 nmol/dish; in the assay with HFF [4], 520000000; in the assay on HFF [20] it was 270 nmol/dish.

`Oc1ccc(C2(c3ccc(O)cc3)c3ccccc3-c3ccc(O)cc32)cc1`: the K+ Ion content in the assay with HFF [21] amounted to 280 nmol/dish; with HFF [22] it was 38 nmol/dish; in the assay with HFF [25], 870000000; in the assay with HFF [2], 55 nmol/dish. Further, the “Na+ ion content” value in the assay on HFF [23] was 2400000000; in the assay with HFF [24] it was 3500000000; in the assay on HFF [9] it was 350000000; in the assay with HFF [3], 3900000000.

For `Oc1ccc(C2(c3ccc(O)cc3)c3ccccc3Oc3ccccc32)cc1`, the figures for the K+ Ion content with HFF [26], in the assay with HFF [28] and in the assay with HFF [29] were 25 nmol/dish, 340 nmol/dish and 240 nmol/dish, respectively. Moreover, the Na+ ion content in the assay with HFF [27] came to 290 nmol/dish; in the assay on HFF [30], 270 nmol/dish; with HFF [31], 190 nmol/dish.

With `C=C[C@H]1CN2CC[C@H]1C[C@H]2[C@H](O)c1ccnc2ccc(OC)cc12.Oc1ccc(C2(c3ccc(O)cc3)c3ccccc3-c3cc(O)ccc32)cc1`, the “K+ Ion content” value with HFF [4] was found to be 2000000000. In the assay on HFF [5], the “Na+ ion content” value was determined as 2200000000. In [1], the K+/Na+ ratio was determined as 0.91.

On to `C=C[C@H]1CN2CC[C@H]1C[C@H]2[C@H](O)c1ccnc2ccc(OC)cc12.Oc1ccc(C2(c3ccc(O)cc3)c3ccccc3Oc3ccccc32)cc1`, for which the K+ Ion content in the assay on HFF [13] was 270 nmol/dish. Besides, in the assay on HFF [32], the “Na+ ion content” value is listed as 1200000000. The K+/Na+ ratio in [1] amounted to 2.3.
